ChEMBL document CHEMBL5150070, “Tricyclic SpiroLactams Kill Mycobacteria In Vitro and In Vivo by Inhibiting Type II NADH Dehydrogenases” (J Med Chem, 2022)

Legend:
[1] = test system: Mycobacterium tuberculosis; test: Bactericidal activity against Non-replicating Mycobacterium tuberculosis ss18b-lux assessed as decrease in colony forming unit measured at 0.6 uM after 1 weeks; type: functional
How it was run: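 Streptomycin-dependent 18b-lux starved of streptomycin for 14 days (OD600 reset to 0.2 on days 7 and 13) to become non-replicating. Diluted to OD600 0.15 on dispensed compound and held at 37°C. On day 7, active wells plated on 7H11-OADC with 50 µg/mL streptomycin and incubated up to 8 weeks for cfu.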

[2] = test system: Mycobacterium tuberculosis; test: Bactericidal activity against Non-replicating Mycobacterium tuberculosis ss18b-lux model assessed as decrease in luminescence at 10 to 10000 nM; type: functional, organism-based; conditions: dose 10-10000 nM, TDE = time-dependent effect
How it was run: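 Non-replicating streptomycin-starved 18b-lux (14-day starvation) diluted to OD600 0.15 in white 96-well plates with compound and incubated at 37°C. Luminescence read on days 1, 2, 5 and 7 and expressed relative to no-antibiotic controls (n ≥ 3).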

[3] = test system: Mycobacterium tuberculosis; test: Antimycobacterial activity against Mycobacterium tuberculosis H37Rv infected in human A-THP1 macrophages assessed as viability of infected macrophages incubated for 96 hrs by fluorescence microplate assay; type: functional, organism-based
How it was run: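 THP-1 cells differentiated with 50 ng/mL PMA for 72 h, infected with log-phase H37Rv (MOI 10, 2 h), and extracellular bacteria killed with 50 µg/mL amikacin for 1 h. Cells detached and seeded at 5×10⁵/mL in RPMI-10% FBS with PMA onto pre-dispensed compound, 96 h at 37°C, 5% CO₂. Macrophage viability by 0.05% resazurin fluorescence.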

CO[C@H]1/C=C/O[C@@]2(C)Oc3c(C)c(O)c4c(O)c(c(/C=N/N5CCN(C)CC5)c(O)c4c3C2=O)NC(=O)/C(C)=C\C=C\[C@H](C)[C@H](O)[C@@H](C)[C@@H](O)[C@@H](C)[C@H](OC(C)=O)[C@@H]1C [RIFAMPIN]
Activity [1]: 1 log10CFU
Activity [2]: Tde
IC50 [3]: 91 nM
